EWS-Fli inh = EWS/Fli-driven NR0B1 reporter inhibitors, primary screen, A673 cells, NR0B1 luciferase, luminescence, MLPCN library; viability-normalised; inhibition, % at 12.6 µM; hit rate 0.67% among 350,000;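 active = mean inhibition of at least 50% after viability correction, with every replicate also passing that limit; inconclusive = mean reaches 50% but only one of two replicates passes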;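 note: firefly luciferase signal divided by Alamar Blue viability fluorescence both relative to DMSO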
XiGFP reactiv = activators of inactive X chromosome reactivation, primary screen, imaging, XiGFP fibroblasts, GFP high-content imaging, set 2; XiGFP mouse fibroblasts, % GFP-positive cells imaging, 3 d; cells co-treated with 5-aza-dC sensitizer; scaled so ellipticine positive control = 100%; activation, % at 7.58 µM; hit rate 0.055% among 360,000;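 active = mean normalized replicate activation at least 10% and every replicate at or above 10%; inconclusive = only one of the two criteria met; inactive = mean below 10% and not all replicates reach 10%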;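 note: 0% = median of on-plate neutral control wells and 100% = ellipticine 6 µM median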
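Material: XiGFP fibroblasts, SV40-immortalized. Buffer or medium: DMEM plus 5-aza-dC sensitizer. Compound: single concentration per compound, delivered by pin transfer. Times: 3 days compound exposure. Controls: ellipticine 6 µM.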
TROY NFkB inh = inhibitors of TROY-driven NF-kB signaling, primary screen, Q293 LMP1-TROYcd cells, NF-kB luciferase, uHTS; hit rate 0.98% among 360,000; Q293 LMP1-TROYcd NF-kB luciferase reporter, 4 h; inhibition, % at 10 µM;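 active = compounds whose plate-normalised and pattern-corrected inhibition of the luciferase reporter signal at the single screening dose is 50% or more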
LGR2 antag = inhibitors of bursicon-induced LGR2 CRE-luciferase signal, primary screen, cell-based, HEK293, CRE-luciferase reporter, bursicon stimulation | Drosophila bursicon receptor LGR2 (rickets) | hit rate 0.35% among 380,000 | AID 720647, 2013 | bursicon-stimulated, 4 h | inhibition, % at 9.99 µM;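 active = drop in luminescence signal, shown as inhibition above about 50% in the replicate tests, limit read from the data, passing the limit was not always enough; inconclusive = probably only some replicates passing the limit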;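 note: agonist challenge used bursicon conditioned medium at about half maximal strength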
FN deposition inh = inhibitors of fibronectin matrix deposition, primary screen, AH1F cells, Alexa488-fibronectin fluorescence, plate reader; AH1F fibroblasts, overnight; inhibition, % at 12.6 µM; hit rate 0.086% among 350,000; AID 743247, 2014;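 active = mean inhibition across replicates of 30% or more, regardless of how many single replicates reach that level; inconclusive = mean under 30% yet at least half of replicates reach 30%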;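 note: positive control wells lacked labelled fibronectin entirely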
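Test system: AH1F fibroblast monolayer depositing Alexa488-labelled fibronectin into matrix. Input: 10000 cells per well. Technique: fluorescence, ex 485 nm, em 525 nm. Buffer or medium: DMEM plus 2% serum, read in PBS. Timing: 1 h cell adhesion before compound, then overnight fibronectin incubation. Compound: single dose, pinned. Read-out basis: inhibition from reduced deposited-fibronectin fluorescence.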
TWEAK Fn14 block = inhibitors of TWEAK-Fn14 signaling, primary screen, luciferase reporter cells, uHTS; TWEAK-stimulated Fn14 reporter cells, luciferase luminescence, 8 h; inhibition, % at 10 µM; hit rate 2% among 360,000; in the data active = inhibition above about 50%
Starred values were filed as active, the others as inactive; u = inconclusive; x = no result given. This is a sample that favours compounds with a hit; in the whole collection about 2.3% have one here.

SMILES	EWS-Fli inh	XiGFP reactiv	TROY NFkB inh	LGR2 antag	FN deposition inh	TWEAK Fn14 block
c1cc2c(cc1C1=NNC(=NC3CC3)SC1)OCCO2	79*	0	89*	55*	6	104*
CCOC(=O)c1c(NC(=O)CSc2nnc(-c3c[nH]c4ccccc34)n2CCOC)sc2c1CCCC2	0	0	20	-1	6	37
CCCC#Cc1ccc2c(c1)O[C@H](CN(C)Cc1cccnc1)[C@@H](C)CN([C@@H](C)CO)S2(=O)=O	37	0	x	-5	-5	x
O=C1c2ccc(Cl)cc2S(=O)(=O)c2cccc(C(=O)N3CCN(c4ncc(Br)cn4)CC3)c21	1	0	29	14	-23	-20
CC(=O)N1CC2(C1)[C@H](c1ccccc1)[C@H](CO)N2Cc1ccccc1F	-5	0	x	-3	x	x
O=S1(=O)c2ccc(Br)cc2OC(COCc2ccccc2)CN1Cc1ccccc1 (stereo unspecified)	-11	0	2	6	2	7
C[C@@H]1CN([C@@H](C)CO)C(=O)c2cc(NC(=O)c3ccccc3)ccc2O[C@@H](C)CCCCO[C@H]1CN(C)C(=O)NC1CCCCC1	5	0	x	-2	-35	x
Fc1ccc(-c2cnn3c(-c4cccs4)ccnc23)cc1	23	0	30	33	0	46
O=C(Nc1nc(-c2ccccc2)cs1)c1ccccc1NS(=O)(=O)c1ccc(F)cc1	x	0	50	u	9	88*
O=[N+]([O-])c1ccc(O)c(C=Nc2ccc3c(c2)OCCO3)c1	x	0	56*	-43	-1	67*
C[C@@H]1CN([C@@H](C)CO)S(=O)(=O)c2ccc(-c3cccc(C#N)c3)cc2O[C@H]1CN(C)Cc1ccccn1	29	-1	x	-17	10	x
C[C@@H]1CN([C@@H](C)CO)C(=O)Cc2cc(NC(=O)CCC(F)(F)F)ccc2O[C@@H]1CN(C)Cc1ccc(C(=O)O)cc1	-6	0	x	-5	x	x
Cc1cc(N/C=C/C(=O)c2ccccc2)ccc1Br	-4	0	13	0	0	9
COc1cccc(/C=N/Nc2nccnc2Cl)c1O	-40	0	46	76*	16	65*
Nc1c(C(=O)NCCN2CCOCC2)c2nc3ccccc3nc2n1CCc1ccccc1	x	x	69*	x	x	14
CCOc1cccc(C(=O)Nc2nc(-c3ccc(S(=O)(=O)N4CCOCC4)cc3)cs2)c1	x	x	50*	x	x	36
CO[C@H]1CN(C)C(=O)c2cc(NC(=O)C3CCCCC3)ccc2OC[C@@H](C)NC[C@@H]1C	3	0	x	5	-13	x
C[C@@H]1CCCCO[C@H](CN(C)C)[C@H](C)CN([C@H](C)CO)C(=O)c2cc(NS(C)(=O)=O)ccc2O1	-10	0	x	12	-4	x
CC[C@H](C)[C@H]1O[C@]2(CC[C@@H]1C)C[C@@H]1C[C@@H](CC=C(C)[C@@H](O[C@H]3C[C@H](OC)[C@@H](O[C@H]4C[C@H](OC)[C@@H](O)[C@H](C)O4)[C@H](C)O3)[C@@H](C)C=CC=C3CO[C@@H]4[C@H](O)C(C)=C[C@@H](C(=O)O1)[C@]34O)O2	x	x	30	x	x	100*
COc1ccc(CCNC(=O)Nc2ccc3c(c2)c(=O)n(C)n3Cc2ccc(F)cc2)cc1OC	-3	0	16	-23	-7	-5
C[C@@H]1CN([C@H](C)CO)S(=O)(=O)c2ccc(C#Cc3ccc(F)cc3)cc2O[C@H]1CN(C)C(=O)CN(C)C	73*	-1	x	9	-20	x
CCCCOc1ccc(-c2nc(-c3cccnc3)no2)cc1	x	x	-14	x	x	24
NC(=O)COC(=O)c1ccccc1Nc1ccc(SC(F)F)cc1	x	0	-48	-26	3	-24
O=[N+]([O-])c1ccc(N/N=C/c2sc(N3CCOCC3)nc2-c2ccccc2)c(S(=O)(=O)Nc2ccc(Cl)cc2)c1	38	87*	59*	5	-4	61*
O=C1NC(=S)N/C1=C/c1ccc2c(c1)OCO2	21	0	13	43	0	54*
SMILES	EWS-Fli inh	XiGFP reactiv	TROY NFkB inh	LGR2 antag	FN deposition inh	TWEAK Fn14 block
Cc1ccc(C(C)C)c(OCc2ccc(C(=O)N/N=C/c3ccc(O)c(O)c3)cc2)c1	x	0	-13	-70	2	62*
CC(C)NC(=O)N(C)C[C@H]1Oc2ccc(NS(=O)(=O)c3cn(C)cn3)cc2C(=O)N([C@@H](C)CO)C[C@H]1C	-9	-1	x	-8	16	x
O=C(Nc1cccc(F)c1)N1CC(=O)N2[C@H](CO)[C@H](c3ccc(C#Cc4cccnc4)cc3)[C@@H]2C1	x	1	x	35	x	x
COc1ccccc1N(C)S(=O)(=O)c1ccc(C(=O)OCC(=O)c2c[nH]c3ccccc23)cc1	16	0	37	26	2	51*
O=[N+]([O-])c1ccc(-c2nc(Nc3cccc(O)c3)c3ccccc3n2)cc1	11	0	82*	-4	0	80*
CO[C@@H]1CN(C)C(=O)c2ccc(NS(C)(=O)=O)cc2OC[C@@H](C)N(CC2CCCCC2)C[C@@H]1C	-2	-1	x	12	2	x
O=C1C(Cl)=C(N2CCN(c3ccccc3[N+](=O)[O-])CC2)C(=O)c2ccccc21	u	35*	41	3	4	39
Cc1noc(C)c1NC(=O)Nc1ccc2c(c1)C(=O)N([C@@H](C)CO)C[C@H](C)[C@@H](CN(C)C(=O)Nc1cccc3ccccc13)OCCCC[C@@H](C)O2	-3	0	x	9	0	x
O=C(/C=C\Nc1cccc(F)c1)c1ccc2c(c1)OCO2	x	x	3	x	-22	81*
Cc1c(C(C)(C)C)sc(=NC(=O)c2ccccc2O)n1C	-35	0	56*	-87	-3	47
COc1cc(SC)ccc1C(=O)Nc1ccc(Br)cn1	73*	0	84*	x	12	97*
Cc1ccc2cc(/C=N/NC(=O)c3ccccc3O)c(Cl)nc2c1	x	0	65*	-12	3	3
CS(=O)(=O)c1ccc(-c2cn3cc(C(=O)O)ccc3n2)cc1	1	0	-16	77*	-18	15
O=C(Nc1cccnc1)c1cc(-c2ccc3c(c2)OCO3)on1	x	x	36	63*	-13	77*
COc1cc(NCc2ccccc2O)c2ncccc2c1	-5	0	6	-10	9	15
C[C@H](CO)N1C[C@H](C)[C@H](CN(C)S(=O)(=O)c2cn(C)cn2)Oc2ccc(NC(=O)Nc3ccc(C(F)(F)F)cc3)cc2CC1=O	61*	-1	9	-2	5	-3
C[C@@H]1CN([C@H](C)CO)S(=O)(=O)c2ccc(-c3ccc(C#N)cc3)cc2O[C@H]1CN(C)Cc1ccccn1	53*	-1	x	-6	x	x
CCOC(=O)c1c(C)nc2c(C)cccn12	x	x	x	x	x	84*
COC(=O)[C@@H]1Cc2c([nH]c3ccccc23)C(C)(C)N1C(=O)CCl	58*	0	-3	19	4	0
CCc1ccc2c(c1)C(=O)CCC2	0	0	-7	-18	5	19
